# Assay results from different studies.
# Lines come from different studies, so protocols differ.
# Target: Death-associated protein kinase 2 (DAPK2, Homo sapiens, UniProt Q9UIK4)
Structure (SMILES),test,conditions,measurement,value
O=c1[nH]c2ccccc2n1C1CCN(Cc2ccc(-c3[nH]c4cc5ncnc5cc4nc3-c3ccccc3)cc2)CC1,cell-free assay,0.5 µM,remaining signal,99%
N#CC1(c2ccccn2)CCN(Cc2cc(C(=O)O)c(=O)n3ccccc23)CC1,"cell-free assay, competition with immobilised ligand",1 µM,remaining binding,99%
Nc1ncc(-c2nc(N3CCOCC3)nc(N3CCOCC3)n2)c(C(F)F)n1,"binding, competition with immobilised ligand",10 µM,remaining binding,76%
CC(C)(C)c1cc(C=C(C#N)C#N)cc(Br)c1O,"enzyme activity, inhibitor",0.5 µM,remaining activity,108%
Cn1cncc1[C@@](O)(COc1ccc(C#N)cc1-c1ccc(OC(F)(F)F)cc1)c1ccc(C#N)cc1,"cell-free assay, competition with immobilised ligand",1 µM,remaining binding,97%
COc1cc(Nc2ncc(F)c(Nc3ccc4c(n3)NC(=O)C(C)(C)O4)n2)cc(OC)c1OC,"binding, competition with immobilised ligand",10 µM,inhibition,95%
COc1ncccc1-c1cnn2ccc(N3CCN(C(=O)OC(C)C)CC3)nc12,"binding, competition with immobilised ligand",1 µM,remaining binding,86%
Cc1nn(C)cc1-c1nc2c(N3CCN(Cc4ccc(Cl)cc4)CC3)c(Cl)cnc2[nH]1,"binding, competition with immobilised ligand",1 µM,remaining binding,80%
